Laboratory results taken from article PMC4304478 (Journal of the American Chemical Society, 2014).
*1 amine or outer side, *2 acyl side, *3 side chain or, on linkers, in order; H or OH if unused. Bridges are numbered along the chain shown (N, C = ends). Roman numbers before positions name the chains, in order. Where no end group is shown, it is not given here. [ ]: non-standard residue; d: D form. X1 = O=C(NCCCOCCCCOCCCNC(=O)c1ccc(/C=N/OCC(=O)[*:2])cc1)c1ccc(/C=N/OCC(=O)[*:1])cc1; Dap = NC[C@H](N)C(=O)O

Experiments:
[1] = target: integrin receptors (αvβ5) expressed on MDA-MB-231 cells (Homo sapiens, UniProt P06756+P18084); experiment: Competition binding assay with Alexa488-2.5F on MDA-MB-231 cells; conditions: from competition IC50 values
MDA-MB-231 cells = experiment: Cell proliferation assay; format: cell-based, human; conditions: varying concentrations, 12–72 h, Cell Counting Kit-8; relative to cilengitide
Method in brief: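 MDA-MB-231 cells exposed to varying concentrations of test knottins or a reference compound for 12–72 h. Proliferation was read out as […] activity in living cells with the CCK-8 kit. Concentration–response was read at 72 h, and the time course used 1 μM protein. Values are expressed relative to an untreated control.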

Chain of integrin receptors (αvβ5) expressed on MDA-MB-231 cells (P06756 891-1048): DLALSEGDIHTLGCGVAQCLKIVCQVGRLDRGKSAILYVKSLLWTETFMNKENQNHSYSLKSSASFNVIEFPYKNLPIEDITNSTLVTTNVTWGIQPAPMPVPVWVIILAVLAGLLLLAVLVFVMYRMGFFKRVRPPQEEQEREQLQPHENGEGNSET
Chain of integrin receptors (αvβ5) expressed on MDA-MB-231 cells (P18084 24-799): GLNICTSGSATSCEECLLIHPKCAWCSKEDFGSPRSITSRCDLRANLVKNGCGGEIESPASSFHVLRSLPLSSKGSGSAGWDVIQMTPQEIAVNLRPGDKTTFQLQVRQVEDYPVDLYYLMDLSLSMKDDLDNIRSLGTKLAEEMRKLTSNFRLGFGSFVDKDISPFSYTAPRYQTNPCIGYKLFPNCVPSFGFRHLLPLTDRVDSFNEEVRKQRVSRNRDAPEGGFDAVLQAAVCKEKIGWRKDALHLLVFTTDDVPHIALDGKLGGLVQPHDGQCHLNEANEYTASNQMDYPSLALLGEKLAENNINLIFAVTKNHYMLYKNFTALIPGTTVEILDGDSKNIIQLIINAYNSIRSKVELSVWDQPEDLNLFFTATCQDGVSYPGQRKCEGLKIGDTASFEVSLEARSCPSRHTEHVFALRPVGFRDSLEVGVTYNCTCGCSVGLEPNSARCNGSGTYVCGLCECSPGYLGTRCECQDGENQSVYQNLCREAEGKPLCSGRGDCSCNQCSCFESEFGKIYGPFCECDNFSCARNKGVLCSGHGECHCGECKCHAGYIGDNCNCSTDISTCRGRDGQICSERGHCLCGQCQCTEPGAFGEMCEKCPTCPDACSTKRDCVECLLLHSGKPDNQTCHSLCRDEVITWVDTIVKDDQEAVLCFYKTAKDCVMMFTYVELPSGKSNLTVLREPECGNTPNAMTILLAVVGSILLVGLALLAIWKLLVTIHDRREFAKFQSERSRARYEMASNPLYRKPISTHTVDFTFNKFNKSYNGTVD
Chain of integrin receptors (αvβ5) expressed on MDA-MB-231 cells (P06756 31-889): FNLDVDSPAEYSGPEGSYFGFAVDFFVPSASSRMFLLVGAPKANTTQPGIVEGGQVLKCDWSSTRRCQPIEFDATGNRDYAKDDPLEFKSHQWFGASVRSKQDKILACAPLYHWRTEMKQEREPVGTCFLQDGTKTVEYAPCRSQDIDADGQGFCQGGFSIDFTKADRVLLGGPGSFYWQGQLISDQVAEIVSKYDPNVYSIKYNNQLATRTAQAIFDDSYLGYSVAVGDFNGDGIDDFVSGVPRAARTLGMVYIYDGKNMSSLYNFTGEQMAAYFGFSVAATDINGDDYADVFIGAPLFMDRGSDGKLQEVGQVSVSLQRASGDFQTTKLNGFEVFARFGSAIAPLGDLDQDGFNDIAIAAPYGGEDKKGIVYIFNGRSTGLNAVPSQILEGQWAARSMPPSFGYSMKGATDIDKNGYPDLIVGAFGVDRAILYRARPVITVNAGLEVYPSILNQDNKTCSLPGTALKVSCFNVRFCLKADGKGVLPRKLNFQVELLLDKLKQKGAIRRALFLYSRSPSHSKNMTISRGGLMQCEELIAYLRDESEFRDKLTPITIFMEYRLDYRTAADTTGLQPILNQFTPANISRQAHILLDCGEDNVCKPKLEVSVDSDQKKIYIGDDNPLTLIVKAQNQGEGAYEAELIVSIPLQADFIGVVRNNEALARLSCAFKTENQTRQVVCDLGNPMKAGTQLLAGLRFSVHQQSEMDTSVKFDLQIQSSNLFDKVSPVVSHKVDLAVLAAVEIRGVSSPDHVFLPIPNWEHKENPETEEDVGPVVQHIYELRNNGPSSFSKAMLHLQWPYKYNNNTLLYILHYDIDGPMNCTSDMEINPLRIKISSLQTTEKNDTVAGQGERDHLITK

## I: GCPRPRGDNPPLTC[Dap]QDSDCLAGCVCGPNGFCG-NH2 / II: GCPRPRGDNPPLTC[Dap]QDSDCLAGCVCGPNGFCG-NH2 (disulfide I:2-I:24, I:14-I:26, I:20-I:32, II:2-II:24, II:14-II:26, II:20-II:32; linker I:15-II:15 via X1) [D2.5F_1]
[1]
  Increase in relative binding affinity compared with cilengitide: 500 fold
  Increase in relative binding affinity compared with the knottin monomer: 60 fold
MDA-MB-231 cells
  Inhibition of MDA-MB-231 cell proliferation: significantly more potent
